Measured values: ChEMBL document CHEMBL1134599, “Design and synthesis of [(2,3-dichlorophenyl)piperazin-1-yl]alkylfluorenylcarboxamides as novel ligands selective for the dopamine D3 receptor subtype” (J Med Chem, 2001)

Assays:
D(2) dopamine receptor = D(2) dopamine receptor (Homo sapiens, UniProt P14416); test: Binding affinity at human dopamine receptor D2
Procedure, shortened: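 Membranes from CHO cells expressing cloned D2 receptor (labelled primate in methods). Compounds tested at 0.1 nM–10 µM in duplicate with 0.1 nM [3H]YM-09151-2 and 40 µg membrane protein. Buffer was 50 mM Tris pH 7.4 with 120 mM NaCl, bacitracin and aprotinin. Incubated 2 h at room temperature, then filtered on PEI-treated GF/C. Nonspecific binding defined with 10 µM spiperone. IC50 converted to Ki by Cheng-Prusoff. 2–3 independent experiments.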

D(4) dopamine receptor = target: T1, D(4) dopamine receptor (Homo sapiens, UniProt P21917); test: Binding affinity at human dopamine receptor D4
T1 sequence (P21917 whole entry): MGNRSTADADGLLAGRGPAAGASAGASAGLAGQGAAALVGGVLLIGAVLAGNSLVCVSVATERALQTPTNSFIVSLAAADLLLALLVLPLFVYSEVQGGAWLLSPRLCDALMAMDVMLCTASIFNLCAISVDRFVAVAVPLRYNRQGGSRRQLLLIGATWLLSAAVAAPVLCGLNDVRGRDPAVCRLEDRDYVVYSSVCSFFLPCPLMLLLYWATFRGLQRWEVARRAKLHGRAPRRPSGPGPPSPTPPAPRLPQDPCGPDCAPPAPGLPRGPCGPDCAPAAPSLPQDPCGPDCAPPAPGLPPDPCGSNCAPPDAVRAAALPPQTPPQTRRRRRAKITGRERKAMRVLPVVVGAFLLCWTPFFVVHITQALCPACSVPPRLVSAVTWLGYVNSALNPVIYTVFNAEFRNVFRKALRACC
Procedure, shortened: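 Membranes from CHO cells expressing cloned human D4 receptor, prepared in HEPES buffer with protease inhibitors. Compounds tested at 0.1 nM–10 µM in duplicate with 0.1 nM [3H]YM-09151-2 and 40 µg protein, in 50 mM Tris pH 7.4 with 120 mM NaCl. Incubated 2 h at room temperature, then filtered and counted by scintillation. Nonspecific binding defined with 10 µM spiperone. Ki from IC50 by Cheng-Prusoff. 2–3 independent experiments.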

D(3) dopamine receptor = D(3) dopamine receptor (Homo sapiens, UniProt P35462); test: Binding affinity at dopamine receptor D3
D(3) dopamine receptor, sequence (P35462 whole entry): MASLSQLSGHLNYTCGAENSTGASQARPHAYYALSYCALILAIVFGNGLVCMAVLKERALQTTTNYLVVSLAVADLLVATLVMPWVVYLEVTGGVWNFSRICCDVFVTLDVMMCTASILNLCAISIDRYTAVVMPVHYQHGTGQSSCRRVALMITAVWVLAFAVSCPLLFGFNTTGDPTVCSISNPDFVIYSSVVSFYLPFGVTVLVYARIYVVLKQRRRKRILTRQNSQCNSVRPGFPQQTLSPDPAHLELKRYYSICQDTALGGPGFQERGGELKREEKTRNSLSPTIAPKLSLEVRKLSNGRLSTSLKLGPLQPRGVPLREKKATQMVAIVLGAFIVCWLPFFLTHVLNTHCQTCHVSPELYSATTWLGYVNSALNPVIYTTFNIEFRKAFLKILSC

[1] = Binding affinity at human dopamine receptor D2

D(2) dopamine receptor, sequence (P14416 whole entry): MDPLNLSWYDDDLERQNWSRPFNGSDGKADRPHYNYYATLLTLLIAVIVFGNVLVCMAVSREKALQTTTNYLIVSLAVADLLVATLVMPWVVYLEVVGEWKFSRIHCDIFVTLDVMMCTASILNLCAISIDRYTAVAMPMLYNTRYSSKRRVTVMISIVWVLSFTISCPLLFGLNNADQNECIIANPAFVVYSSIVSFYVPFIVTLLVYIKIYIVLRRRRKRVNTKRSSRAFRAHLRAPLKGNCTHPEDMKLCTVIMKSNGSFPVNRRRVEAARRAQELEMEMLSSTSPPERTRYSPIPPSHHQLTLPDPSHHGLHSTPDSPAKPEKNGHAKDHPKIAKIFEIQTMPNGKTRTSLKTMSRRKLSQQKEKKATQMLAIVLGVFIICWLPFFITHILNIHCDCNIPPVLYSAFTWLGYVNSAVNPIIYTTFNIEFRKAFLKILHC

SMILES | Ki (D(2) dopamine receptor) | Ki (D(4) dopamine receptor) | Ki (D(3) dopamine receptor) | Ki [1]
Clc1cccc(C(OC2CC3CCC(C2)N3CCCc2ccccc2)c2ccccc2)c1 (stereo not given) | 0.059 µM | 0.222 µM | 0.0727 µM | 
CCN(CC)CCOCCOC1(c2ccccc2)CCCC1 |  |  | 6.1 µM | 
O=C(NCCCN1CCN(c2cccc(Cl)c2Cl)CC1)c1cccc2c1Cc1ccccc1-2 | 1.68 µM | 0.326 µM | 0.17 µM | 
O=C(NCCCN1CCN(c2ccccc2)CC1)c1ccc2c(c1)Cc1ccccc1-2 | 0.825 µM | 0.679 µM | 1.46 µM | 
C[C@@H]1CN(CCCN(c2ccccc2)c2ccccc2)C[C@H](C)N1CCCc1ccccc1 |  |  | > 5 µM | 
Fc1ccc(C(OC2CC3CCC(C2)N3Cc2cc3ccccc3[nH]2)c2ccc(F)cc2)cc1 (stereo not given) | 0.218 µM | 0.172 µM | 0.0532 µM | 
OC1CCc2c(c3ccccc3n2CCCN2CCN(c3ccccc3)CC2)C1 (stereo not given) | 0.18 µM | > 4 µM | 4.01 µM | 
C[C@@H]1CN(CCCn2c3ccccc3c3ccccc32)C[C@H](C)N1C |  |  | > 8 µM | 
O=C(NCCCN1CCN(c2ccccc2)CC1)c1cccc2c1Cc1ccccc1-2 | 0.473 µM | 0.791 µM | 0.43 µM | 
O=C(NCCCCN1CCN(c2cccc(Cl)c2Cl)CC1)c1ccc2c(c1)-c1ccccc1C2 | 0.217 µM | > 5 µM | 0.0014 µM | 
Fc1ccc(C(OCCOC2CC3CCC(C2)N3)c2ccc(F)cc2)cc1 (stereo not given) | 1.12 µM | > 4 µM | 2.52 µM | 
Clc1ccccc1N1CCN(CCCn2c3ccccc3c3ccccc32)CC1 |  |  | > 4 µM | 
C[C@@H]1CN(CCCn2c3ccccc3c3ccccc32)C[C@H](C)N1CCCc1ccccc1 |  |  | > 4 µM | 
Fc1ccc(C(OC2CC3CCC(C2)N3Cc2cccc3ccccc23)c2ccc(F)cc2)cc1 (stereo not given) | 0.379 µM | 0.12 µM | 0.112 µM | 
Fc1ccc(C(OC2CC3CCC(C2)N3Cc2ccccc2)c2ccc(F)cc2)cc1 (stereo not given) | 0.132 µM | 0.64 µM | 0.0633 µM | 
Fc1ccc(C(O[C@H]2C[C@H]3CC[C@@H](C2)N3CCCCc2ccccc2)c2ccc(F)cc2)cc1 | 0.0813 µM | 0.0681 µM | 0.0138 µM | 
Fc1ccc(C(OC2CC3CCC(C2)N3Cc2ccc(Cl)c(Cl)c2)c2ccc(F)cc2)cc1 (stereo not given) | 0.625 µM | 0.349 µM | 0.277 µM | 
O=C(NCCCCN1CCN(c2cccc(Cl)c2Cl)CC1)c1cccc2c1-c1ccccc1C2=O | 0.089 µM | 1.85 µM | 0.0014 µM | 
O=C(NCCCN1CCN(c2ccccc2)CC1)C1c2ccccc2-c2ccccc21 | 0.606 µM | 2.17 µM | 0.34 µM | 
O=C1c2ccccc2C(=O)N1CCCCCN1CCN(c2cccc(Cl)c2Cl)CC1 | 0.011 µM | 0.105 µM | 0.0078 µM | 

SMILES | Ki (D(2) dopamine receptor) | Ki (D(4) dopamine receptor) | Ki (D(3) dopamine receptor) | Ki [1]
O=C(NCCCCN1CCN(c2cccc(Cl)c2Cl)CC1)C1c2ccccc2-c2ccccc21 | 0.01 µM | 0.391 µM | 0.019 µM | 
CN1[C@@H]2CC[C@H]1C[C@@H](OC(c1ccc(Cl)cc1)c1ccc(Cl)cc1)C2 |  |  | 0.22 µM | 
O=C(NCCCN1CCN(c2cccc(Cl)c2Cl)CC1)c1cccc2c1-c1ccccc1C2=O | 0.512 µM | 3.99 µM | 0.036 µM | 
CN1C2CCC1CC(OC(c1ccccc1)c1ccc(Cl)cc1)C2 (stereo not given) | 1.74 µM | 1 µM | 5.38 µM | 
C[C@@H]1CN(CCCn2c3ccc(Br)cc3c3cc(Br)cc(Br)c32)C[C@@H](C)N1 |  |  | > 8 µM | 
C[C@@H]1CN(CCCn2c3ccccc3c3cc(N)ccc32)C[C@H](C)N1 |  |  | > 8 µM | 
CN1C2CCC1CC(OC1c3ccccc3Cc3ccccc31)C2 (stereo not given) | 0.672 µM | 0.541 µM | 0.193 µM | 
O=C(NCCCN1CCN(c2ccccc2)CC1)c1cccc2c1-c1ccccc1C2=O | 0.777 µM | 1.38 µM | 0.43 µM | 
O=C(NCC1c2ccccc2-c2ccccc21)C1CCNCC1 |  |  | > 8 µM | 
C[C@@H]1CN(CCCN(c2ccccc2)c2ccccc2)C[C@H](C)N1 |  |  | > 8 µM | 
Fc1ccc(C(OCCN2C3CCC2CC(OC(c2ccc(F)cc2)c2ccc(F)cc2)C3)c2ccc(F)cc2)cc1 (stereo not given) | 0.927 µM | 0.868 µM | 0.214 µM | 
c1ccc(N2CCN(CCCn3c4ccccc4c4ccccc43)CC2)cc1 |  |  | 2.42 µM | 
C=CCN1C2CCC1CC(OC(c1ccc(F)cc1)c1ccc(F)cc1)C2 (stereo not given) |  |  | 0.13 µM | 
O=C(NCCCCN1CCN(c2cccc(Cl)c2Cl)CC1)c1ccc2c(c1)-c1ccccc1-2 |  | > 5 µM |  | […]
O=C(NCCCN1CCN(c2cccc(Cl)c2Cl)CC1)c1ccc2c(c1)Cc1ccccc1-2 | 2.57 µM | 0.35 µM | 0.11 µM | 
O=C(NCCCCCN1CCN(c2cccc(Cl)c2Cl)CC1)c1cccc2c1-c1ccccc1C2=O | 0.005 µM | 0.53 µM | 0.028 µM | 
O=C(NCCCN1CCN(c2cccc(Cl)c2Cl)CC1)C1c2ccccc2-c2ccccc21 | 0.414 µM | 1.14 µM | 0.024 µM | 
O=C1c2ccccc2C(=O)N1CCCCN1CCN(c2cccc(Cl)c2Cl)CC1 | 0.12 µM | 0.368 µM | 0.0041 µM | 
CN1C2CCC1CC(OC(c1ccc(F)cc1)c1ccc(F)cc1)C2 (stereo not given) [DIFLUOROBENZTROPINE] |  |  | 0.145 µM | 
